Active and inactive are the calls of the source. The rule behind the calls is not given here.

Activity data for one compound are collected here from ChEMBL document CHEMBL1137629, “Antiproliferative effect of dihydroxyacetone on Trypanosoma brucei bloodstream forms: cell cycle progression, subcellular alterations, and cell death” (Antimicrob Agents Chemother, 2007).

Test [1] relates to Trypanosoma brucei. The test is described as follows: Effect on morphological changes in Trypanosoma brucei bloodstream form assessed as presence of glycosomes at 3 mM after 24 hrs by transmission electron microscopy. The format is functional, organism-based. A digest of the protocol: (§1)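 Parasites exposed 24 h to 3 mM DHA. 10⁸ cells fixed 1 h at 4°C in 2% glutaraldehyde in 0.2 M sodium cacodylate with 0.12 M sucrose, held overnight in buffer, postfixed in 1.5% osmium tetroxide and stained with 0.5% uranyl acetate. Dehydrated in ethanol, cleared in propylene oxide, embedded in Agar 100. Sections stained with 5% uranyl acetate and 0.4% lead citrate for TEM. Rapamycin (5 μM) served as the autophagy positive control.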

In test [2] the test system is Trypanosoma brucei. As to the kind of experiment: Induction of apoptosis-like programmed cell death in Trypanosoma brucei bloodstream form assessed as loss of mitochondrial-membrane potential at 2 mM after 24 hrs by TMRE staining. The format is functional. The procedure, abridged:
(§2)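 T. brucei MITat 1.2 (EATRO 427) bloodstream forms were grown axenically at 37°C, 5% CO₂ and exposed to DHA for 24 h. Cells at 10⁶/ml were stained with 25 nM TMRE in culture medium for 30 min at 37°C and read at once by flow cytometry. Depolarization control: valinomycin 100 nM. Lower fluorescence signifies lost membrane potential.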

The subject of test [3] is Trypanosoma brucei. The test is described as follows: Induction of apoptosis-like programmed cell death in Trypanosoma brucei bloodstream form assessed as loss of mitochondrial-membrane potential at 5 uM after 24 hrs by TMRE staining. The format is functional.
For test [4], the system named is Trypanosoma brucei. As to the kind of experiment: Induction of apoptosis-like programmed cell death in Trypanosoma brucei bloodstream form assessed as phosphatidylserine exposure in outer leaflet of plasma membrane at 3 mM after 24 hrs by V-Fluos staining staining. The format is functional. A digest of the protocol:
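After 24 h DHA exposure of axenic bloodstream-form T. brucei MITat 1.2 (EATRO 427; 37°C, 5% CO₂), cells were washed in HEPES buffer (10 mM, pH 7.4, 140 mM NaCl, 5 mM CaCl₂). They were then stained with annexin V-Fluos for 15 min at 4°C and analysed by flow cytometry.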

For test [5], the system named is Trypanosoma brucei. The test is described as follows: Effect on morphological changes in Trypanosoma brucei bloodstream form assessed as presence of more than one flagellum after 24 hrs using DAPI staining by phase-contrast microscopy. The format is functional, organism-based. A digest of the protocol:
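Bloodstream forms (MITat 1.2, EATRO 427) grown 24 h with or without DHA. Aliquots washed twice in PBS, resuspended, placed on slides and fixed with methanol. Stained 5 min with DAPI (0.1 μg/ml final), then washed. Phase-contrast and fluorescence images scored for nucleus/kinetoplast numbers (1N1K, 1N2K, 2N2K, 2N1K, abnormal). n = 4, Student's t test, SD.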

The test system of test [6] is Trypanosoma brucei. The test is described as follows: Effect on morphological changes in Trypanosoma brucei bloodstream form assessed as change in cell nucleus at 3 mM after 24 hrs by transmission electron microscopy. The format is functional, organism-based. The procedure, abridged: as §1
For test [7], the system named is Trypanosoma brucei. As to the kind of experiment: Trypanocidal activity against Trypanosoma brucei bloodstream form assessed as induction of autophagy at 3 mM after 24 hrs by transmission electron microscopy. The format is functional, organism-based. A digest of the protocol: as §1
The subject of test [8] is Trypanosoma brucei. As to the kind of experiment: Induction of apoptosis-like programmed cell death in Trypanosoma brucei bloodstream form assessed as loss of mitochondrial-membrane potential at 3 mM after 24 hrs by TMRE staining. The format is functional. The procedure, abridged: as §2
Test [9] has as its system Trypanosoma brucei. The test is described as follows: Cell cycle arrest in Trypanosoma brucei bloodstream form assessed as accumulation at G2/M phase at 2 mM after 24 hrs using propidium iodide staining by FACS analysis. The format is functional. A digest of the protocol: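 T. brucei bloodstream forms (MITat 1.2, strain EATRO 427), axenic culture at 37°C, 5% CO₂. Treated 24 h. At least 5 × 10⁵ cells washed in PBS, lysed hypotonically 30 min at room temperature in 10 mM phosphate buffer pH 7.4 with 6 μM digitonin. Nuclei stained with propidium iodide (10 μg/ml final) and analysed by flow cytometry for G₁/S/G₂ distribution and degraded DNA.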

As to `O=C(CO)CO` [DIHYDROXYACETONE], the result in test [1] and in test [7] was Active. Also, the Activity in test [2] was 7.3%; in test [3], 31.4%; in [4], 11.9%; in test [5], “Dose-dependent effect”; in test [8], 12.3%; in test [9] it was “<=70%”. Moreover, the outcome in test [6] was inactive.
